In ChEMBL document CHEMBL1641375, “Antitumor agents 279. Structure-activity relationship and in vivo studies of novel 2-(furan-2-yl)naphthalen-1-ol (FNO) analogs as potent and selective anti-breast cancer agents” (2011):
Converted amounts (≈) assume the structure as drawn.

What was measured:
KB = test: Cytotoxicity against human KB cells after 72 hrs by MTT assay; assay type: functional; details: read-out: ED50 (the source's name)
In short: (§1)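 Focused human tumour panel: A549 (non-small cell lung), DU145 (prostate), KB (nasopharyngeal), KB-VIN (MDR KB subline selected with vincristine), MDA-MB-231 (ER-negative basal-like breast), SK-BR-3 (ER-negative, HER2-overexpressing luminal-like breast), ZR-75-1 (ER-positive, HER2-overexpressing luminal-like breast). Run by previously published methods.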

[1] = Cytotoxicity against human KBVIN cells after 72 hrs by MTT assay; assay type: functional; details: read-out: ED50 (the source's name); in short: as §1
A549 [2] = test: Cytotoxicity against human A549 cells after 72 hrs by MTT assay; assay type: functional; details: A549, 72 h, read-out: ED50 (the source's name); in short: as §1
DU-145 = test: Cytotoxicity against human DU145 cells after 72 hrs by MTT assay; assay type: functional; details: DU-145, 72 h, read-out: ED50 (the source's name); in short: as §1
SK-BR-3 [3] = test: Cytotoxicity against human SKBR3 cells after 72 hrs by MTT assay; assay type: functional; details: SK-BR-3, 72 h, read-out: ED50 (the source's name); in short: as §1
ZR-75-1 [4] = test: Cytotoxicity against human ZR-75-1 cells after 72 hrs by MTT assay; assay type: functional; details: ZR-75-1, 72 h, read-out: ED50 (the source's name); in short: as §1
MDA-MB-231 [5] = test: Cytotoxicity against human MDA-MB-231 cells after 72 hrs by MTT assay; assay type: functional; details: MDA-MB-231, 72 h, read-out: ED50 (the source's name); in short: as §1
[6] = Inhibition of mammary epithelial cells proliferation in Brca1/p53-deficient C57BL/6 and 129/Sv mouse assessed as reduction of mammary gland branching point at 0.1 mg, po qd for 11 days relative to control; assay type: functional, Epithelial cell; details: in the assay text read “ip qd” for “po qd”
In short: (§2)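 Three-month-old Brca1/p53-deficient or wild-type mice (C57BL/6 × 129/Sv background) received 0.1 mg i.p. daily for 11 days in DMSO/40% PEG/0.9% NaCl, or vehicle alone. Mammary gland whole mounts were fixed in Carnoy's fixative for 3 h and stained with Carmine alum overnight. Branching points were counted in three random areas totalling about 2 mm2.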

Epithelial cell = test: Inhibition of wild type mammary epithelial cells proliferation in wild type C57BL/6 and 129/Sv mouse assessed as reduction of mammary gland branching point at 0.1 mg, po qd for 11 days relative to control; assay type: functional; details: in the assay text read “ip qd” for “po qd”; in short: as §2
[7] = Inhibition of mammary epithelial cells proliferation in Brca1/p53-deficient C57BL/6 and 129/Sv mouse assessed as reduction of BrdU positive cells at 0.1 mg, po qd for 11 days relative to control in presence of bromodeoxyuridine treated orally with drinking water last 3 days of treatment; assay type: functional, Epithelial cell; details: in the assay text read “ip qd” for “po qd”
In short: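 Three-month-old Brca1f11/f11p53f5&6/f5&6Crec or wild-type mice (mixed C57BL/6 and 129/Sv background) dosed 0.1 mg i.p. daily for 11 days. Dosing solution was 10 µL of a 10 mg/mL DMSO stock with 30 µL 40% PEG and 60 µL 0.9% NaCl; vehicle lacked compound. BrdU given in drinking water over the last 3 days. Glands fixed in 4% paraformaldehyde, paraffin-sectioned, citrate pH 6.0 antigen retrieval, anti-BrdU 1:1000. BrdU-positive cells per duct counted over ≥15 ducts/animal, ≥3 mice/genotype.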

SK-BR-3 [8] = test: Selectivity ratio, ED50 for human KB cells to ED50 for human SKBR3 cells; assay type: functional
SK-BR-3 [9] = test: Selectivity ratio, ED50 for human KBVIN cells to ED50 for human SKBR3 cells; assay type: functional
A549 [10] = test: Selectivity ratio, ED50 for human A549 cells to ED50 for human SKBR3 cells; assay type: functional
SK-BR-3 [11] = test: Selectivity ratio, ED50 for human DU145 cells to ED50 for human SKBR3 cells; assay type: functional
ZR-75-1 [12] = test: Selectivity ratio, ED50 for human ZR-75-1 cells to ED50 for human SKBR3 cells; assay type: functional
MDA-MB-231 [13] = test: Selectivity ratio, ED50 for human MDA-MB-231 cells to ED50 for human SKBR3 cells; assay type: functional

Row | Structure (SMILES) | EC50 (KB) [µg/mL] | EC50 [1] [µg/mL] | EC50 (A549 [2]) [µg/mL] | EC50 (DU-145) [µg/mL] | EC50 (SK-BR-3 [3]) [µg/mL] | EC50 (ZR-75-1 [4]) [µg/mL] | EC50 (MDA-MB-231 [5]) [µg/mL] | inhibition (INH) [6] [%] | inhibition (INH) (Epithelial cell) [%] | inhibition (INH) [7] [%] | Ratio ED50 (SK-BR-3 [8]) | Ratio ED50 (SK-BR-3 [9]) | Ratio ED50 (A549 [10]) | Ratio ED50 (SK-BR-3 [11]) | Ratio ED50 (ZR-75-1 [12]) | Ratio ED50 (MDA-MB-231 [13])
1 | CCOc1c(-c2occ(C)c2COC)ccc2c(CC)cccc12 | > 10 | 5.9 (≈ 18.2 µM) | > 10 | > 10 | > 10 | > 10 | 4.9 (≈ 15.1 µM) |  |  |  |  |  |  |  |  | 
2 | CCc1cccc2c(OC(C)=O)c(-c3occ(C)c3COC(C)=O)ccc12 | > 10 | > 10 | > 10 | > 10 | > 10 | > 10 | > 10 |  |  |  |  |  |  |  |  | 
3 | CCOCc1c(C)coc1-c1ccc2c(CC)cccc2c1OC | > 10 | > 10 | > 10 | > 10 | > 10 | 9.1 (≈ 28.1 µM) |  |  |  |  |  |  |  |  |  | 
4 | CCc1cccc2c(OC)c(-c3occ(C)c3C(=O)NC)ccc12 | > 10 | > 10 | > 10 | > 10 | > 10 | > 10 | > 10 |  |  |  |  |  |  |  |  | 
5 | CCc1cccc2c(OC)c(-c3occ(C)c3CBr)ccc12 | > 10 | > 10 | > 10 | > 10 | > 10 | 4.6 (≈ 12.8 µM) |  |  |  |  |  |  |  |  |  | 
6 | CCc1cccc2c(OC)c(-c3occ(C)c3C(=S)OC)ccc12 | 4.3 (≈ 12.6 µM) | 5.1 (≈ 15 µM) | 6.2 (≈ 18.2 µM) | 5.7 (≈ 16.7 µM) | 6.3 (≈ 18.5 µM) | 5.8 (≈ 17 µM) | 7.1 (≈ 20.9 µM) |  |  |  |  |  |  |  |  | 
7 | CCc1cccc2c(OC)c(-c3occ(C)c3C(=O)OC)ccc12 | 1.7 (≈ 5.24 µM) | 1.3 (≈ 4.01 µM) | 1.5 (≈ 4.62 µM) | 2.2 (≈ 6.78 µM) | 1.2 (≈ 3.7 µM) | 1.3 (≈ 4.01 µM) | 2.3 (≈ 7.09 µM) |  |  |  |  |  |  |  |  | 
8 | CCOc1c(-c2occ(C)c2CO)ccc2c(CC)cccc12 | > 10 | 6.4 (≈ 20.6 µM) | > 10 | > 10 | 8.8 (≈ 28.4 µM) | 1.4 (≈ 4.51 µM) | 1.7 (≈ 5.48 µM) |  |  |  |  |  |  |  |  | 
9 | CCc1cccc2c(OC)c(-c3occ(C)c3COC(=O)CCN(CC)CC)ccc12 | > 10 | > 10 | > 10 | > 10 | > 10 | 1.7 (≈ 4.01 µM) | 0.85 (≈ 2.01 µM) |  |  |  |  |  |  |  |  | 
10 | CCCOC(=O)c1c(C)coc1-c1ccc2c(CC)cccc2c1OC | > 10 | > 10 | > 10 | > 10 | > 10 | > 10 | > 10 |  |  |  |  |  |  |  |  | 
11 | CCc1cccc2c(O)c(-c3occ(C)c3C(=O)O)ccc12 | 9.1 (≈ 30.7 µM) | 7 (≈ 23.6 µM) |  | 8.7 (≈ 29.4 µM) | 1 (≈ 3.37 µM) | 0.3 (≈ 1.01 µM) |  | 70 | 29 | 83 |  |  |  |  |  | 
12 | CCc1cccc2c(OC)c(-c3occ(C)c3COC(C)=O)ccc12 | > 10 | > 10 | > 10 | > 10 | > 10 | 3.5 (≈ 10.3 µM) |  |  |  |  |  |  |  |  |  | 
13 | CCOc1c(-c2occ(C)c2C(=O)O)ccc2c(CC)cccc12 | > 10 | > 10 | > 10 | > 10 | > 10 | > 10 | > 10 |  |  |  |  |  |  |  |  | 
14 | CCOc1c(-c2occ(C)c2C(=O)OC)ccc2c(CC)cccc12 | 1.8 (≈ 5.32 µM) | 1.7 (≈ 5.02 µM) | 2.4 (≈ 7.09 µM) | 1.9 (≈ 5.61 µM) | 1.9 (≈ 5.61 µM) | 1.2 (≈ 3.55 µM) | 1.1 (≈ 3.25 µM) |  |  |  |  |  |  |  |  | 
15 | CCc1cccc2c(OC)c(-c3occ(C)c3COC)ccc12 | > 10 | 8.8 (≈ 28.4 µM) | > 10 | > 10 | > 10 | 9.7 (≈ 31.3 µM) |  |  |  |  |  |  |  |  |  | 
16 | CCOC(=O)c1c(C)coc1-c1ccc2c(CC)cccc2c1OC | 2.2 (≈ 6.5 µM) | 1.8 (≈ 5.32 µM) | 3.8 (≈ 11.2 µM) | 2.2 (≈ 6.5 µM) | 2.5 (≈ 7.39 µM) | 3.9 (≈ 11.5 µM) | 4.3 (≈ 12.7 µM) |  |  |  |  |  |  |  |  | 
17 | CCc1cccc2c(OC)c(-c3occ(C)c3COCC(F)(F)F)ccc12 | 6.6 (≈ 17.4 µM) | 6 (≈ 15.9 µM) | > 10 | 5.7 (≈ 15.1 µM) | 5.3 (≈ 14 µM) | 5.3 (≈ 14 µM) |  |  |  |  |  |  |  |  |  | 
18 | CCc1cccc2c(OC)c(-c3occ(C)c3CO)ccc12 | 7.1 (≈ 24 µM) | 6.6 (≈ 22.3 µM) | 9.6 (≈ 32.4 µM) | 7.2 (≈ 24.3 µM) | 0.73 (≈ 2.46 µM) | > 10 | > 10 |  |  |  | 9 | 9 | 13.2 | 9 | > 13.7 | > 13.7
19 | CCc1cccc2c(OC)c(-c3occ(C)c3C(=O)On3nnc4ccccc43)ccc12 | > 10 | > 10 | > 10 | > 10 | > 10 | > 10 | > 10 |  |  |  |  |  |  |  |  | 
20 | CCOc1c(-c2occ(C)c2COC(C)=O)ccc2c(CC)cccc12 | > 10 | 5.8 (≈ 16.5 µM) | > 10 | > 10 | > 10 | 4.9 (≈ 13.9 µM) | > 10 |  |  |  |  |  |  |  |  | 
